As usually defined, the inhibition is the change of the read-out against control, counted positive when it falls.

Structures are written as SMILES. About 1,000 (0.33%) of roughly 300,000 compounds were called active.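 The calls were made as follows: active = inhibition above the mean of all tested compounds plus 3 SD, set per screening campaign (cut at about 45% in these data); inactive = the rest.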 Many of the other results were omitted from the sample, so actives are more common in it than they were.

In PubChem BioAssay AID1899 (The Scripps Research Institute Molecular Screening Center, 2009) one finds inhibition data, which are given here for 88 compounds.

The test system of the assay is HCV core protein (residues 1-106) dimerization. Put plainly: blockers of core106 self-association – biochemical, TR-FRET, high-throughput, primary screen (AID 1899). The following applies: TR-FRET GST/Flag-core106 dimerization, 1536-well; at 5 µM; hits give high values. The gist of the method:
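Test system: GST/Flag-tagged HCV core106 proteins; Medium: KF-containing HEPES buffer, pH 7.45, DTT, CHAPS, BSA; Times: compound-protein-antibody incubation 4 h at 22.5 °C; Detection: TR-FRET 671 and 617 nm emission; Benchmarks: wells lacking GST-core106 and wells with excess unlabelled core106.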
For `CCC(Cc1ccccc1)NS(=O)(=O)c1ccc2c(c1)NC(=O)CS2` (stereo not drawn), the inhibition is 6.21% (inactive).
The value for `Cc1ccc(C(=O)c2c(NC(=O)c3ccncc3)sc3c2CCCC3)cc1` was -2.83% (inactive); that for `Cc1ccc(-c2cc(C(=O)N/N=C/C=C/c3ccco3)c3ccccc3n2)cc1C` was 68.2% (active).
On to `Cc1cccc(C(=O)OC(C)C(=O)NC2CCCc3ccccc32)c1O` (stereo not drawn), for which the inhibition was -6.15% (inactive).
Turning to `Cc1cccc(NC(=O)CN2CCCN(S(=O)(=O)c3ccc(Br)s3)CC2)c1`, the inhibition was 3.89% (inactive).
Take `CSC1=N/C(=C\C=C\c2cccs2)C(=O)S1`: the inhibition is 60.2% (active).
In the case of `COCCNC(=O)Nc1ccc2nc(-c3ccco3)c(-c3ccco3)nc2c1`, the inhibition is 83.7% (active).
In the case of `Cc1cc(C)n(CCNC(=O)CC2C(=O)NCCN2Cc2ccc(C)o2)n1` (stereo not drawn), the inhibition was 2.72% (inactive).
As to `COc1cc(OC)c(C(=S)N2CCCC2)cc1OC`, the inhibition was 4.43% (inactive).
In the case of `CCOc1ccc(C(=O)NC(=S)Nc2ccc(N3CCOCC3)c(Cl)c2)cc1[N+](=O)[O-]`, the inhibition was 15.3% (inactive).
With `CC(c1ccco1)N(C(=O)c1ccc(S(=O)(=O)N2CCCCC2)cc1)c1ccccn1` (stereo not drawn) the figure was -1.02% (inactive); with `CCCc1nc2c(c(=O)c3ccccc3n2C)c(=O)n1-c1cc(C)cc(C)c1`, 16.2% (inactive); with `Cc1cc(/C=C2\SC(=O)N(C)C2=O)c(C)n1-c1cccc(C(=O)O)c1`, 8.51% (inactive).
Take `COc1ccc(OC)c(CNC(=O)c2cc(=O)[nH]c3ccc(S(=O)(=O)N4CCCC4)cc23)c1`: the inhibition is 0.99% (inactive).
`COc1ccc(NC(=O)c2cc(-c3ccc(C)o3)nc3ccccc23)cc1`: the inhibition was 17.9% (inactive).
Turning to `Cn1nnnc1SCC(=O)N1CCN(C(c2ccccc2)c2ccccc2)CC1`, the inhibition is 2.43% (inactive).
`CCOC(=O)N1CCN(Cc2nc3ccc([N+](=O)[O-])cc3c(=O)n2-c2cccc(OC)c2)CC1`: the inhibition was 0.84% (inactive).
Consider `O=C(CN1CCN(S(=O)(=O)/C=C/c2ccccc2)CC1)NC(=O)NCc1ccco1`, for which the inhibition is 47.9% (active).
For the compound `COc1cc(/C=N/NC(=O)c2cc(C)n(-c3ccc(F)cc3)c2C)cc(OC)c1O`, the inhibition was 4.09% (inactive).
Turning to `Cc1nn(CC(=O)Nc2nc3ccccc3s2)c(C)c1[N+](=O)[O-]`, the inhibition is -2.22% (inactive).
As for `CCOC(=O)C1CSC(CC(=O)Nc2ccc(OCC)cc2)C(=O)N1` (stereo not drawn), the inhibition is -5.22% (inactive).
Consider `COc1ccc(NC(=O)c2ccccc2CC[N+](=O)[O-])cc1`, for which the inhibition was 1.6% (inactive).
As for `CC(=O)c1ccc(S(=O)(=O)NC2CC(=O)N(c3ccc4c(c3)OCCO4)C2)cc1` (stereo not drawn), the inhibition was 0.9% (inactive).
With `Cc1ccc(/C=C(\C#N)C(=O)Nc2cccc3ncccc23)o1` the figure was 64.5% (active).
With `CN(C(=O)COC(=O)c1nc(Cl)ccc1Cl)C1CCS(=O)(=O)C1` (stereo not drawn), the inhibition is 5.01% (inactive).
On to `COc1cccc(OC)c1CN(C)C(=O)c1cnccc1C(F)(F)F`, for which the inhibition was -2.76% (inactive).
Regarding `C/C(=N\NC(=O)c1ccc(CSc2nc(C)cc(C)n2)cc1)C1CCCCC1`, the inhibition is 7.33% (inactive).
With `CC1(c2nnc(-c3ccncc3)o2)CC(c2cccnc2)=NO1` (stereo not drawn), the inhibition was 1.13% (inactive).
The value for `O=S(=O)(Nc1ccc(O)c2ccccc12)c1ccc(OC(F)(F)F)cc1` was -9.45% (inactive); that for `Cc1ccc(N=C2NC(=O)/C(=C/C=C/c3ccco3)S2)cc1C` was 61.8% (active).
The value for `Cc1nnc(SC(C(=O)Nc2cc(Cl)cc(Cl)c2)c2ccccc2)[nH]c1=O` (stereo not drawn) was 4.94% (inactive); that for `COc1ccc2c(c1)C(c1cccs1)=NNC(c1cccnc1)=N2` was 48.7% (active); that for `COc1ccc(/C=N/NS(=O)(=O)c2ccc(NC(C)=O)cc2)cc1` was -3.63% (inactive).
Turning to `CCC(C)(C)n1nnnc1CN1CCN(c2nc3ccc(C)cc3cc2C#N)CC1`, the inhibition was 20.6% (inactive).
Consider `COc1ccc(S(=O)(=O)N2CCOC23CCN(S(=O)(=O)c2ccc([N+](=O)[O-])cc2)CC3)cc1`, for which the inhibition is 7.35% (inactive).
On to `CCn1cc(/C=C(\NC(=O)c2cc(OC)c(OC)c(OC)c2)C(=O)N2CCN(C)CC2)c2ccccc21`, for which the inhibition was -12.2% (inactive).
The value for `Cc1ccc(C)c(NS(=O)(=O)c2c(C)[nH]c(C)c2C(=O)N2CCCCC2)c1` was -13.2% (inactive); that for `CC(C)C(C)(C#N)NC(=O)CSc1nc2scc(-c3ccccc3)c2c(=O)[nH]1` (stereo not drawn) was 13.3% (inactive).
The value for `Cc1ccc(S(=O)(=O)c2c[nH]c3ccc(Cl)cc3c2=O)cc1` was 0.6% (inactive).
With `COc1cc2c(C(=O)O)c(C)n(C)c2c2ccccc12` the figure was -16.5% (inactive); with `CN1CCN(C(=O)N2c3ccccc3CCc3ccccc32)CC1`, -2.2% (inactive).
Take `CCOc1ccccc1/C=c1\sc2nc(-c3ccco3)nn2c1=O`: the inhibition is 62.2% (active).
Regarding `CCCC(=O)Nc1ccc2c(c1)nc(CCNC(=O)c1ccco1)n2C`, the inhibition was -7.25% (inactive).
Turning to `Cc1ccc(NS(=O)(=O)c2c(C)[nH]c(=O)[nH]c2=O)cc1C`, the inhibition is -1.79% (inactive).
Consider `O=C(Nc1ccc(S(=O)(=O)Nc2nccs2)cc1)c1cc(=O)[nH]c2ccccc12`, for which the inhibition was 2.23% (inactive).
Regarding `Fc1ccc(-c2ccc(NCCN3CCOCC3)nn2)cc1`, the inhibition is -9.05% (inactive).
Regarding `Cc1nn(CC(=O)N/N=C/c2ccc(F)cc2)c(C)c1[N+](=O)[O-]`, the inhibition was -5.44% (inactive).
Take `Cn1cccc1C(=O)NC(=O)COC(=O)Cc1coc2ccc3ccccc3c12`: the inhibition is 60.3% (active).
Take `COc1ccc(/C=N/N=C/c2c[nH]c(=O)c(C#N)c2Nc2ccccc2)cc1`: the inhibition is 9.36% (inactive).
As to `COc1ccc(/C=C/C2=CC(C)(C)NC(=S)N2)c(OC)c1`, the inhibition is 3.61% (inactive).
For `Clc1ccccc1CSc1nnc(-c2ccco2)c(-c2ccco2)n1`, the inhibition was 60.8% (active).
With `CC1(OC(=O)CCc2ccccc2)C(=O)C=C2C=C(c3ccc(C#N)cc3)N(CCc3ccccn3)C=C2C1=O` (stereo not drawn) the figure was 13.8% (inactive).
Consider `C=CCC1(C#N)C(=S)NC(C)=C(C(=O)OCC)C1c1ccccc1` (stereo not drawn), for which the inhibition is -0.47% (inactive).
Consider `O=C(CCCN1C(=O)/C(=C\c2ccco2)SC1=S)Nc1cccc2ccccc12`, for which the inhibition was 50.6% (active).
For `O=C(Nc1cccc2ncccc12)C(Cl)(Cl)Cl`, the inhibition is -1.9% (inactive).
On to `CC1(OC(=O)C2CCCC2)C(=O)C=C2C=C(c3ccc(C#N)cc3)OC=C2C1=O` (stereo not drawn), for which the inhibition is 53.6% (active).
On to `COc1cccc(OCc2cc(/C=N/NC(=O)c3nc(Cl)c(Cl)c(N)c3Cl)ccc2OC)c1`, for which the inhibition is 58.9% (active).
On to `Nc1nc(O)c(CC(=O)O)s1`, for which the inhibition is -10.1% (inactive).
As for `CN1C/C(=C/c2cccs2)C(=O)/C(=C\c2cccs2)C1`, the inhibition is 6.47% (inactive).
For `CC(C)(C)n1nnnc1C(c1ccccc1F)N1CCN(C(=O)c2ccco2)CC1` (stereo not drawn), the inhibition was -2.83% (inactive).
On to `COc1ccc(N2CCN(C(=O)CSc3nnc4ncccn34)CC2)cc1`, for which the inhibition is -2.8% (inactive).
With `CCC(c1nnnn1Cc1ccccc1)N(Cc1cc2cc(OC)ccc2[nH]c1=O)CC1CCCO1` (stereo not drawn), the inhibition was 9.57% (inactive).
Consider `O=c1nc2s/c(=C\c3ccco3)c(=O)n2nc1Cc1ccccc1`, for which the inhibition is 22.3% (inactive).
With `O=C(NCC(c1cccs1)N1CCOCC1)c1cc(-c2ccccn2)nc2ccccc12` (stereo not drawn) the figure was 0.32% (inactive); with `COc1cccc2c(C)c(C(=O)O)[nH]c12`, 52.9% (active); with `Cc1nn(C(=O)c2ccoc2C)c(N)c1-c1ccccc1`, -11.9% (inactive).
The value for `C=CCn1c(C)cc(C2=NNC(=NCC)SC2)c1C` was -4.1% (inactive).
`COc1ccc(OC)c(NC(=O)N[C@H](Cc2ccccc2)C(=O)NN)c1`: the inhibition is -4.04% (inactive).
For the compound `COC(=O)CCCC1=CC2=CC(=O)C(C)(OC(=O)c3cccs3)C(=O)C2=CN1CC1CC1` (stereo not drawn), the inhibition is -6.02% (inactive).
For `Cc1ccc(/C=N/NC(=O)COc2ccccc2-c2ccccc2)cc1`, the inhibition is -1.07% (inactive).
The value for `CN(C)C=NC(=O)c1cccn1-c1ncc(C(F)(F)F)cc1Cl` was -0.36% (inactive).
Turning to `O=C(CCc1ccccc1)Nc1ccc(NC(=O)C2CC2)nc1`, the inhibition is 3.25% (inactive).
Regarding `Cc1ccc(S(=O)(=O)N/N=C\c2cc3c(cc2[N+](=O)[O-])OCO3)cc1`, the inhibition was 2.28% (inactive).
Consider `Cc1ccc(NC(=O)c2cc(-c3ccc(C)o3)nc3ccccc23)nc1`, for which the inhibition is 49.3% (active).
In the case of `CNC(=O)COC(=O)c1cc(-c2ccc(OC)cc2)nc2ccccc12`, the inhibition is 0.09% (inactive).
For `CCOC(=O)C(=CNNc1ccsc1C(=O)OC)C(=O)OCC`, the inhibition was -1.96% (inactive).
`CCn1c(C)c(C)c2cc(C(=O)N3CCN(c4cccc(C)c4C)CC3)ccc21`: the inhibition was 18% (inactive).
The value for `Cc1nn(-c2ccccc2)c2c1C(c1ccc(F)cc1)C(C#N)=C(N)O2` (stereo not drawn) was -4.93% (inactive).
With `CCOc1ccccc1NC(=O)Cc1cccs1` the figure was 55.5% (active).
Consider `N#CC1=C(N)Oc2c(ccc3cccnc23)C1c1ccncc1` (stereo not drawn), for which the inhibition was 3.58% (inactive).
Consider `COc1ccc(/C=N/NC(=O)c2ccc(Cl)cc2)cc1COC(C)=O`, for which the inhibition is -6.24% (inactive).
As to `O=C1COc2ccc(NC(=O)N3CCN(c4ccc(F)cc4)CC3)cc2N1`, the inhibition was -3.43% (inactive).
In the case of `COC(=O)c1ccc2c(=O)n(CCN3CCOCC3)c(SCC(=O)Nc3cccc(OC)c3)nc2c1`, the inhibition is -0.68% (inactive).
On to `Cc1cc(C)c2nc(N3CCCC3)c(C#N)cc2c1`, for which the inhibition is 51.7% (active).
Consider `COc1ccc2c(CC(=O)OCC(=O)NC(N)=O)coc2c1`, for which the inhibition is -9.08% (inactive).
For the compound `Cc1cc(C)cc(NC(=O)NCc2ccccn2)c1`, the inhibition was -2.74% (inactive).
Regarding `CC(=O)c1ccc(S(=O)(=O)N2CCN(c3nc4c(C)c(C)ccc4cc3C#N)CC2)cc1`, the inhibition was 60.9% (active).
As to `O=C1Nc2cc(C(=O)N3CCN(c4ccc(F)cc4)CC3)ccc2NC1CSCc1cccc(F)c1` (stereo not drawn), the inhibition was 17.5% (inactive).
